Data reported in ChEMBL document CHEMBL4689842, “EUbOPEN Chemogenomics Library wave 1” (2021).

Tested on: U2OS
Test: Multiplex assay against U2OS
Type: toxicity, cell-based
Settings: human
Summary of the method: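 Phenotypes for tubulin, mitochondrial mass and membrane permeability are expressed as per cents of healthy-nucleus cells. Cells were stained live at seeding with Hoechst33342, BioTracker Green Microtubule Cytoskeleton Dye, MitoTracker Red and Annexin V Alexa Fluor 680, then imaged after compound addition on a CQ1 microscope at 37°C and 5% CO2. Machine-learning gating in CellPathfinder separated Hoechst high-intensity objects from normal cells, divided normal cells by nuclear state (healthy, pyknosed, fragmented) and divided pyknosed cells into mitotic or apoptotic.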

[1] = 12 h, 1 µM, compound concentration 1 uM, replicate 1
[2] = 12 h, 1 µM, compound concentration 1 uM, replicate 2
[3] = 12 h, 10 µM, compound concentration 10 uM, replicate 1
[4] = 12 h, 10 µM, compound concentration 10 uM, replicate 2
[5] = 24 h, 1 µM, compound concentration 1 uM, replicate 1
[6] = 24 h, 1 µM, compound concentration 1 uM, replicate 2
[7] = 24 h, 10 µM, compound concentration 10 uM, replicate 1
[8] = 24 h, 10 µM, compound concentration 10 uM, replicate 2

For `NC(=O)c1cccc(-c2cc(Nc3ccc(OC(F)(F)F)cc3)ncn2)c1`, the “Population Apoptotic (%)” value [1] was 27%, the “Population Fragmented Nuclei (%)” value [1] was 5% and the “Population Healthy Nuclei (%)” value [1] was 89%. For the same molecule, the “Population Hoechst High Intensity Objects (%)” value [1] was 1%, the “Population Membrane Permeable-Phenotype (%)” value [1] was 8% and the “Population Mitochondria Different-Phenotype (%)” value [1] was 24%. For the same molecule, the “Population Mitotic Cells (%)” value [1] was 72%, the “Population Normal (%)” value [1] was 98% and the “Population Pyknosed Nuclei (%)” value [1] was 5%. The “Population Tubulin-Different-Phenotype (%)” value [1] was 25%, the “Total Cell Count” value [1] was 640 and the “Population Apoptotic (%)” value [2] was 0%. For the same molecule, the “Population Fragmented Nuclei (%)” value [2] was 16%, the “Population Healthy Nuclei (%)” value [2] was 81% and the “Population Hoechst High Intensity Objects (%)” value [2] was 16%. For the same molecule, the “Population Membrane Permeable-Phenotype (%)” value [2] was 13%, the “Population Mitochondria Different-Phenotype (%)” value [2] was 36% and the “Population Mitotic Cells (%)” value [2] was 100%. The “Population Normal (%)” value [2] was 84%, the “Population Pyknosed Nuclei (%)” value [2] was 1% and the “Population Tubulin-Different-Phenotype (%)” value [2] was 29%. For the same molecule, the “Total Cell Count” value [2] was 738, the “Population Apoptotic (%)” value [3] was 56% and the “Population Fragmented Nuclei (%)” value [3] was 5%. The “Population Healthy Nuclei (%)” value [3] was 86%, the “Population Hoechst High Intensity Objects (%)” value [3] was 3% and the “Population Membrane Permeable-Phenotype (%)” value [3] was 7%. The “Population Mitochondria Different-Phenotype (%)” value [3] was 26%, the “Population Mitotic Cells (%)” value [3] was 43% and the “Population Normal (%)” value [3] was 96%. The “Population Tubulin-Different-Phenotype (%)” value [3] was 16%, the “Total Cell Count” value [3] was 201 and the “Population Apoptotic (%)” value [4] was 45%. For the same molecule, the “Population Fragmented Nuclei (%)” value [4] was 4%, the “Population Healthy Nuclei (%)” value [4] was 87% and the “Population Hoechst High Intensity Objects (%)” value [4] was 9%. For the same molecule, the “Population Membrane Permeable-Phenotype (%)” value [4] was 12%, the “Population Mitochondria Different-Phenotype (%)” value [4] was 24% and the “Population Mitotic Cells (%)” value [4] was 54%. The “Population Normal (%)” value [4] was 90%, the “Population Pyknosed Nuclei (%)” value [4] was 8% and the “Population Tubulin-Different-Phenotype (%)” value [4] was 13%. For the same molecule, the “Total Cell Count” value [4] was 125, the “Population Apoptotic (%)” value [5] was 27% and the “Population Fragmented Nuclei (%)” value [5] was 2%. For the same molecule, the “Population Healthy Nuclei (%)” value [5] was 93%, the “Population Hoechst High Intensity Objects (%)” value [5] was 0% and the “Population Membrane Permeable-Phenotype (%)” value [5] was 3%. For the same molecule, the “Population Mitochondria Different-Phenotype (%)” value [5] was 23%, the “Population Mitotic Cells (%)” value [5] was 72% and the “Population Normal (%)” value [5] was 99%. For the same molecule, the “Population Tubulin-Different-Phenotype (%)” value [5] was 31%, the “Total Cell Count” value [5] was 576 and the “Population Apoptotic (%)” value [6] was 20%. The “Population Fragmented Nuclei (%)” value [6] was 8%, the “Population Healthy Nuclei (%)” value [6] was 87% and the “Population Hoechst High Intensity Objects (%)” value [6] was 6%. For the same molecule, the “Population Membrane Permeable-Phenotype (%)” value [6] was 14%, the “Population Mitochondria Different-Phenotype (%)” value [6] was 42% and the “Population Mitotic Cells (%)” value [6] was 80%. For the same molecule, the “Population Normal (%)” value [6] was 93%, the “Population Pyknosed Nuclei (%)” value [6] was 3% and the “Population Tubulin-Different-Phenotype (%)” value [6] was 44%. For the same molecule, the “Total Cell Count” value [6] was 747, the “Population Apoptotic (%)” value [7] was 16% and the “Population Fragmented Nuclei (%)” value [7] was 6%. For the same molecule, the “Population Healthy Nuclei (%)” value [7] was 90%, the “Population Hoechst High Intensity Objects (%)” value [7] was 0% and the “Population Membrane Permeable-Phenotype (%)” value [7] was 5%. The “Population Mitochondria Different-Phenotype (%)” value [7] was 19%, the “Population Mitotic Cells (%)” value [7] was 83% and the “Population Normal (%)” value [7] was 99%. For the same molecule, the “Population Pyknosed Nuclei (%)” value [7] was 4%, the “Population Tubulin-Different-Phenotype (%)” value [7] was 20% and the “Total Cell Count” value [7] was 281. The “Population Apoptotic (%)” value [8] was 14%, the “Population Fragmented Nuclei (%)” value [8] was 4% and the “Population Healthy Nuclei (%)” value [8] was 88%. The “Population Hoechst High Intensity Objects (%)” value [8] was 7%, the “Population Membrane Permeable-Phenotype (%)” value [8] was 8% and the “Population Mitochondria Different-Phenotype (%)” value [8] was 25%. The “Population Mitotic Cells (%)” value [8] was 85%, the “Population Normal (%)” value [8] was 92% and the “Population Pyknosed Nuclei (%)” value [8] was 7%. The “Population Tubulin-Different-Phenotype (%)” value [8] was 19% and the “Total Cell Count” value [8] was 145.
